The structures appear in SMILES notation. pKi: −log10 of the molar value.

The pKi is the negative decadic logarithm of the Ki, by convention in mol/L. One may read the inhibition as the change of the read-out against control, counted positive when it falls. For orientation: Km means the substrate concentration at which the rate is half of its maximum. Usually Vmax stands for the top rate of the reaction or transport when substrate is in excess.

Assay [1] addresses T1, Coagulation factor XI (Homo sapiens, UniProt P03951). The assay is described as follows: Binding affinity to coagulation factor 11a (unknown origin) assessed as inhibition constant using (p-Glu-Pro-Arg-pNa,HCl) as substrate preincubated for 5 mins followed by substrate addition and measured after 10 mins.
Assay [2] addresses T1, Coagulation factor XI. The assay is described as follows: Inhibition of coagulation factor 11a (unknown origin) at 500 uM using (p-Glu-Pro-Arg-pNa,HCl) as substrate preincubated for 5 mins followed by substrate addition and measured after 10 mins relative to control. The following applies: time 15.0 min.
For assay [3], the system named is Oryctolagus cuniculus. The assay is described as follows: Antithrombotic activity in New Zealand White rabbit model of AV-shunt induced thrombosis assessed as reduction in thrombosis weight by measuring inhibition of thrombosis formation at 0.5 mg/kg, administered as iv bolus dose and subsequently followed by 0.8 mg/kg/hr as iv infusion relative to control. The class given is functional. Put shortly:
(§1)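 Male New Zealand White rabbits under urethane anesthesia (1.25 g/kg). A control-period AV shunt gave the baseline thrombus wet weight, found by subtraction. The compound in saline vehicle was then given as an IV bolus followed by continuous IV infusion via the jugular vein. A new AV shunt ran for 40 min. Result is % inhibition of thrombus formation, treatment versus control period. Three rabbits per group.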

For the next assay, the target named is T2, Coagulation factor VII (Homo sapiens, UniProt P08709).
T2 sequence (P08709 whole entry): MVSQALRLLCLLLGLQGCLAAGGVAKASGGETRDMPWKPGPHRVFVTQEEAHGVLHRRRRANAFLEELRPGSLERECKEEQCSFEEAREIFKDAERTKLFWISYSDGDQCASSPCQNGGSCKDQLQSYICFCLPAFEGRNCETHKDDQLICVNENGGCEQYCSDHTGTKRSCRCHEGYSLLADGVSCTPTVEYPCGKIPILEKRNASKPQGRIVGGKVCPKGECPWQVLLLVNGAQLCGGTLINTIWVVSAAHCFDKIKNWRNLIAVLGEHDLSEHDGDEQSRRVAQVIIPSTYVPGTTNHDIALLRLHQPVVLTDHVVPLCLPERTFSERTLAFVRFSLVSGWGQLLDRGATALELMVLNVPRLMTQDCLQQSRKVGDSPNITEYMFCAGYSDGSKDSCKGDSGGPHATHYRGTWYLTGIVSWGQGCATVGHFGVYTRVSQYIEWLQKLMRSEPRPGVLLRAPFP
Nature of the assay: Binding affinity to coagulation factor 7a (unknown origin) assessed as inhibition constant using CH3SO2-D-CHA-But-Arg-pNA,ACOH as substrate preincubated for 10 mins followed by substrate addition and further incubated for 10 mins. In short, it runs like this:
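FVIIa was preincubated with compound or blank buffer at 37 °C for 10 min. Chromogenic substrate was added and absorbance read at 405 nm. Compounds came from DMSO stocks (10 mM) diluted in assay buffer. IC50 was derived from a concentration range.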

For the next assay, the target named is Coagulation factor X (Homo sapiens, UniProt P00742). Nature of the assay: Binding affinity to coagulation factor 10a (unknown origin) assessed as inhibition constant using CH3OCO-D-CHA-Gly-Arg-pNA,ACOH as substrate preincubated for 10 mins followed by substrate addition. In short, it runs like this:
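FXa was preincubated with compound or blank buffer at 25 °C for 10 min. Chromogenic substrate was added and absorbance read at 405 nm. Compounds came from DMSO stocks (10 mM) diluted in assay buffer. IC50 was derived from a concentration range.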

The nature of assay [4]: Binding affinity to thrombin (unknown origin) assessed as inhibition constant using H-D-Phe-Pip-Arg-pNA,2HCl as substrate preincubated for 10 mins followed by substrate addition. The arrangement: species or system Homo sapiens. In short, it runs like this:
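Thrombin was preincubated with compound or blank buffer at 25 °C for 10 min. Chromogenic substrate was added and absorbance read at 405 nm. Compounds came from DMSO stocks (10 mM) diluted in assay buffer. IC50 was derived from a concentration range.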

The species entered for assay [5] is Homo sapiens. The assay is described as follows: Selectivity ratio of Ki for coagulation factor 7a (unknown origin) to Ki for coagulation factor 11a (unknown origin).
Assay [6] is filed under the species Homo sapiens. The assay is described as follows: Selectivity ratio of Ki for coagulation factor 10a (unknown origin) to Ki for coagulation factor 11a (unknown origin).
The species entered for assay [7] is Homo sapiens. Nature of the assay: Selectivity ratio of Ki for thrombin (unknown origin) to Ki for coagulation factor 11a (unknown origin).
For assay [8], the species on record is Homo sapiens. The assay is described as follows: Selectivity ratio of Ki for plasma kallikrein (unknown origin) to Ki for coagulation factor 11a (unknown origin).
Assay [9] is filed under the species Homo sapiens. Nature of the assay: Competitive inhibition of coagulation factor 11a (unknown origin) assessed as Km at 0.005 uM using varying levels (p-Glu-Pro-Arg-pNa,HCl) as substrate by Lineweaver-Burk plot analysis. In short, it runs like this: (§2)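 Same FXIa assay (37 °C, 5 min preincubation, 405 nm read), run at four substrate levels with final concentrations of 42.5, 85, 170 and 340. Km and Vmax were taken from a Lineweaver-Burk plot using the Michaelis-Menten relationship.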

Assay [10] is filed under the species Homo sapiens. The assay is described as follows: Competitive inhibition of coagulation factor 11a (unknown origin) assessed as Km at 0.01 uM using varying levels (p-Glu-Pro-Arg-pNa,HCl) as substrate by Lineweaver-Burk plot analysis. In short, it runs like this: as §2
The species named for assay [11] is Homo sapiens. The assay is described as follows: Competitive inhibition of coagulation factor 11a (unknown origin) assessed as Km at 0.02 uM using varying levels (p-Glu-Pro-Arg-pNa,HCl) as substrate by Lineweaver-Burk plot analysis. Put shortly:
as §2

For assay [12], the species on record is Homo sapiens. Nature of the assay: Competitive inhibition of coagulation factor 11a (unknown origin) assessed as Km at 0.04 uM using varying levels (p-Glu-Pro-Arg-pNa,HCl) as substrate by Lineweaver-Burk plot analysis. Put shortly:
as §2

The species named for assay [13] is Homo sapiens. Nature of the assay: Competitive inhibition of coagulation factor 11a (unknown origin) assessed as Vmax at 0.005 to 0.04 uM using varying levels (p-Glu-Pro-Arg-pNa,HCl) as substrate by Lineweaver-Burk plot analysis. The following applies: dose 0.005-0.04 µM. Put shortly:
as §2

Assay [14] is filed under the species Homo sapiens. Nature of the assay: Competitive inhibition of coagulation factor 11a (unknown origin) using varying levels (p-Glu-Pro-Arg-pNa,HCl) as substrate by Lineweaver-Burk plot analysis. The following applies: dose 0.005-0.04 µM. In short, it runs like this:
as §2

Assay [15] relates to Oryctolagus cuniculus. The assay is described as follows: Antithrombotic activity in New Zealand White rabbit model of AV-shunt induced thrombosis assessed as reduction in thrombosis weight by measuring inhibition of thrombosis formation at 2.5 mg/kg, administered as iv bolus dose and subsequently followed by 4 mg/kg/hr as iv infusion relative to control. The class given is functional. In short, it runs like this: as §1

Assay [16] deals with Oryctolagus cuniculus. The assay is described as follows: Antithrombotic activity in New Zealand White rabbit model of AV-shunt induced thrombosis assessed as reduction in thrombosis weight by measuring inhibition of thrombosis formation at 5 mg/kg, administered as iv bolus dose and subsequently followed by 8 mg/kg/hr as iv infusion relative to control. The class given is functional. Put shortly: as §1

The next assay addresses Plasma kallikrein (Homo sapiens, UniProt P03952). The assay is described as follows: Binding affinity to plasma kallikrein (unknown origin) assessed as inhibition constant using D-Pro-Phe,Arg,pNa,2HCl as substrate preincubated for 15 mins followed by substrate addition.
For assay [17], the target named is T1, Coagulation factor XI. The assay is described as follows: Inhibition of coagulation factor 11a (unknown origin) at 100 uM using (p-Glu-Pro-Arg-pNa,HCl) as substrate preincubated for 5 mins followed by substrate addition and measured after 10 mins relative to control. Conditions: time 15.0 min.

T1 sequence (P03951 19-387 limits assumed): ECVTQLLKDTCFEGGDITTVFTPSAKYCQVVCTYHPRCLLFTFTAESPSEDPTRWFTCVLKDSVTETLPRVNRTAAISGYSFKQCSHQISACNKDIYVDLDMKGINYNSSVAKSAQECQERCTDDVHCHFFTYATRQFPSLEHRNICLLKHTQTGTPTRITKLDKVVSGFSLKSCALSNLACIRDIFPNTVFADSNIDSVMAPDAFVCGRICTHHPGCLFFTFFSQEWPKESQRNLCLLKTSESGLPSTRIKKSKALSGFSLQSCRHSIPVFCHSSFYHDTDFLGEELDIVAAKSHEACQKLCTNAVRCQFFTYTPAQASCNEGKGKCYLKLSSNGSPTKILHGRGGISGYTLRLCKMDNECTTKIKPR
T1 sequence (P03951 388-625 limits assumed): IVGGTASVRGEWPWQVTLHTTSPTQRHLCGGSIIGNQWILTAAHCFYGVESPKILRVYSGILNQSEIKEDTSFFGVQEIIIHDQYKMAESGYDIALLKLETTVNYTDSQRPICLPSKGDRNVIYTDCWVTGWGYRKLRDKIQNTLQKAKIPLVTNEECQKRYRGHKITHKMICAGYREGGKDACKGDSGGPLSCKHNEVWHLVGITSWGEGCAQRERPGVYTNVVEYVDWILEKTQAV
Chain of Coagulation factor X (P00742 41-179 limits assumed): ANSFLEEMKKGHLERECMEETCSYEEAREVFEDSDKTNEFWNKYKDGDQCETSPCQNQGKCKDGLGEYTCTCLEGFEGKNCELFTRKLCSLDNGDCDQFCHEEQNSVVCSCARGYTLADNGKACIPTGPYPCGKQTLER
Chain of Coagulation factor X (P00742 235-488 limits assumed): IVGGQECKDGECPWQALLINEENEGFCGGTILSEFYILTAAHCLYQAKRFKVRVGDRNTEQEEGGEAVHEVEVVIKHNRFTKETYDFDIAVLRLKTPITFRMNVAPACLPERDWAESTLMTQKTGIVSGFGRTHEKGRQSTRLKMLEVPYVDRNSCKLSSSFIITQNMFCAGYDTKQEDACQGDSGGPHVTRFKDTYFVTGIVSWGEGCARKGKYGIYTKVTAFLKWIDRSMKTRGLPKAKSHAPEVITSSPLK
Chain of Plasma kallikrein (P03952 20-390 limits assumed): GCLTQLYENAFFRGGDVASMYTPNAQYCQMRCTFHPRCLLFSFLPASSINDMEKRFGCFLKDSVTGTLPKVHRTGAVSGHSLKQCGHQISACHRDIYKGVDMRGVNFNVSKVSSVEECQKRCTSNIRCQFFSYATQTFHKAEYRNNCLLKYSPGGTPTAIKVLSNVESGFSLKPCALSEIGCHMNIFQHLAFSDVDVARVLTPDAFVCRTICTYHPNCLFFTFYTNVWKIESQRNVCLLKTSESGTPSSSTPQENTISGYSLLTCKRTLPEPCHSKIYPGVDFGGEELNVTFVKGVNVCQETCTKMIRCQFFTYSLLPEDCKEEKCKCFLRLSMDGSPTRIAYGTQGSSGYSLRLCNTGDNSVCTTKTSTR
Chain of Plasma kallikrein (P03952 391-638 limits assumed): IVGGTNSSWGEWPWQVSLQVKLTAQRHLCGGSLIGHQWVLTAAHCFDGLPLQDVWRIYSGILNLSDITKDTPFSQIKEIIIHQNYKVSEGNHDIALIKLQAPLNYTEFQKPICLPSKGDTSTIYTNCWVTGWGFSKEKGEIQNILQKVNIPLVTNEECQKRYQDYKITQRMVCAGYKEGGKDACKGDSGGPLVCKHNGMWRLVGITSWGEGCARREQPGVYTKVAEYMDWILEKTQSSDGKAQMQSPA

In the case of `Cc1nc(-c2ccc(OCC(C)C)c(C#N)c2)n(O)c1C(=O)O`, at Coagulation factor XI [1], the pKi was < 3.30. Besides, the inhibition against Coagulation factor XI [2] came to 29.8%.

As for `NC[C@H]1CC[C@H](C(=O)N[C@@H](Cc2ccccc2)c2nc(-c3ccc4c(N)n[nH]c4c3)c(Cl)[nH]2)CC1`, at Coagulation factor XI [1], the pKi was 8.82. The “inhibition (INH)” value in the assay with Oryctolagus cuniculus [3] stood at 59.26%.

In the case of `Cc1nc(-c2cccc(Cl)c2F)n(O)c1C(=O)N[C@@H](Cc1ccc(NC(=O)C2CC2C)cc1)C(=O)Nc1ccc2[nH]c(C(=O)O)cc2c1` (some centres undefined), the pKi at Coagulation factor XI [1] was 8.05; on Coagulation factor VII, 5.38; at Coagulation factor X, < 5.10; in assay [4], < 4.90; on Plasma kallikrein, 6.72. Further, the Ratio Ki is > 400 in the assay listed under Homo sapiens [5], > 400 in the assay listed under Homo sapiens [6], > 400 in the assay listed under Homo sapiens [7] and 21.3 in the assay filed under Homo sapiens [8]. In addition, the Km is 45.5 µM in the assay filed under Homo sapiens [9], 60.3 µM in the assay listed under Homo sapiens [10], 89.9 µM in the assay filed under Homo sapiens [11] and 128 µM in the assay filed under Homo sapiens [12]. Besides, in the assay listed under Homo sapiens [13], the Vmax is 0.17 µM/min. Also, the inhibition entry in the assay filed under Homo sapiens [14] is “Dose-Dependent Effect”. Further, the “inhibition (INH)” value in the assay on Oryctolagus cuniculus [3] stood at 26.8%; with Oryctolagus cuniculus [15], 42.67%; in the assay on Oryctolagus cuniculus [16], 51.04%.

On to `Cc1nc(-c2ccc(Cl)cc2)n(O)c1C(=O)N[C@@H](Cc1ccccc1)C(=O)Nc1ccc(C(=O)O)cc1`, for which, on Coagulation factor XI [1], the negative-log Ki (pKi) was < 4.00. Also, the inhibition against Coagulation factor XI [17] is 22.5%.

Take `Cc1nc(-c2ccc(C#N)cc2)n(O)c1C(=O)N[C@@H](Cc1ccccc1)C(=O)Nc1ccc(C(=O)O)cc1`: on Coagulation factor XI [1], the pKi was < 4.00. In addition, the inhibition on Coagulation factor XI [17] amounted to 0%.

With `COn1c(-c2cccc(Cl)c2F)nc(C)c1C(=O)N[C@@H](Cc1ccccc1)C(=O)Nc1ccc(C(=O)O)cc1`, on Coagulation factor XI [1], the pKi is < 4.00. Moreover, at Coagulation factor XI [17], the inhibition amounted to 0%.

For the compound `Cc1nc(-c2ccccc2C#N)n(O)c1C(=O)N[C@@H](Cc1ccccc1)C(=O)Nc1ccc(C(=O)O)cc1`, on Coagulation factor XI [1], the pKi was 4.72. The inhibition at Coagulation factor XI [17] is 16.4%.

Take `Cc1nc(-c2ccccc2Cl)n(O)c1C(=O)N[C@@H](Cc1ccccc1)C(=O)Nc1ccc(C(=O)O)cc1`: at Coagulation factor XI [1], the pKi was < 4.00. For the same compound, the inhibition on Coagulation factor XI [17] was found to be 34.1%.

Consider `Cc1nc(-c2cccc(Cl)c2F)n(O)c1C(=O)N[C@@H](Cc1ccc(F)cc1)C(=O)Nc1ccc2[nH]c(C(=O)O)cc2c1`, for which, on Coagulation factor XI [1], the pKi is 6.31.

`Cc1nc(-c2cccc(Cl)c2F)n(O)c1C(=O)N[C@@H](Cc1ccc(Cl)cc1)C(=O)Nc1ccc2[nH]c(C(=O)O)cc2c1`: the negative logarithm of the Ki (pKi) on Coagulation factor XI [1] is 6.45.
